Source: PubChem
HCV core dimer = blocks dimerization of HCV core protein; TR-FRET GST/Flag-core106 dimerization, 1536-well; inhibition, % at 5 µM; actives 0.33% (n = 300,000);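 active means inhibition above the mean of all tested compounds plus 3 SD, set per screening campaign, cut at about 45% in these data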
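Assay system – GST-tagged and Flag-tagged HCV core protein residues 1-106 · Quantity – core106 proteins, GST 13.5 nM and Flag 17 nM · Benchmarks – unlabelled core106 and no-GST-core106 wells · Read-out basis – percent inhibition of core106 dimerization signal · Detection – time-resolved FRET, ex 340 nm, em 617 and 671 nm · Schedule – 4 h at 22.5 °C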
GPR7 antag = antagonists of human GPR7 (neuropeptides B/W receptor 1) | P48145 | GPR7-expressing cells, fluorescence antagonist assay | inhibition, % at 4.4 µM | actives 1.1% (n = 290,000); in the data active means inhibition above about 16%, passing the limit was not always enough;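 further: cells stimulated with the agonist NPW; 0% = agonist with vehicle and 100% = vehicle without agonist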
NS3 helicase inh = blocks Hepatitis C virus NS3 helicase unwinding | NS3 helicase DNA unwinding, Cy5 molecular beacon fluorescence | actives 0.56% (n = 290,000) | inhibition, % at 10.9 µM;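 active means inhibition above the mean of all tested compounds plus 3 SD, set per campaign, cut at about 35% in these data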;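 further: 0% = DMSO wells and 100% = thioflavine S control wells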
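Assay system: hepatitis C virus NS3 helicase domain fragment enzyme. Also added: annealed dual-labelled DNA beacon duplex, ATP-started. Timing: 1 h reaction at 25 °C, ATP-initiated. Technique: Cy5 fluorescence at 0 and 60 min, beacon hairpin quenching. Evaluation: % inhibition of unwinding. Replication: one well per compound.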
GRK2 inh = human GRK2 inhibition via aptamer displacement; AID 488847; P25098; bead flow cytometry, FAM-aptamer displacement from GRK2; actives 0.59% (n = 330,000); inhibition of aptamer binding, % at 10 µM;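 active means inhibition of aptamer binding above 40%, roughly 3 SD of noise, on plates passing a quality check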;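 further: median bead fluorescence of bound FAM aptamer so fluorescent compounds give negative values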
Target sequence (P25098 whole entry, looked up): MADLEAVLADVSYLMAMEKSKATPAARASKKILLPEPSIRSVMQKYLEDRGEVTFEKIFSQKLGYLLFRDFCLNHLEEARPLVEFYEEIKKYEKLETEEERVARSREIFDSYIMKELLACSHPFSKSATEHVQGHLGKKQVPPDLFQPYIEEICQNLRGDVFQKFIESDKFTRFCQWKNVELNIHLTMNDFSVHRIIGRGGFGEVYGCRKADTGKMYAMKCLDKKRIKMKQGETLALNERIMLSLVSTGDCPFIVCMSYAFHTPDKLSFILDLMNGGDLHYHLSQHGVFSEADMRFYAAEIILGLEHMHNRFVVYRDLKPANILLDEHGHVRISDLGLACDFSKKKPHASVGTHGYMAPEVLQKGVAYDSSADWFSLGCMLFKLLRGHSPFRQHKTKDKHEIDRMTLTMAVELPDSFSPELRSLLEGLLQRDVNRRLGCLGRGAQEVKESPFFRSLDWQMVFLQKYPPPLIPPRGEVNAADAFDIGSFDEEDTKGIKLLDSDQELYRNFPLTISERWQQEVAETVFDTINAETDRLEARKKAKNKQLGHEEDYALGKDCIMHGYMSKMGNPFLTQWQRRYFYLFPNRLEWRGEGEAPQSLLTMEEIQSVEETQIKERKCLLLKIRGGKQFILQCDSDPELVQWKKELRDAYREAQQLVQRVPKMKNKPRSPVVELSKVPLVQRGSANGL
DAGLB inhibitor = diacylglycerol lipase beta (human) inhibition | inhibition, % at 5.17 µM | Q8NCG7 | HEK293T DAGLB membrane lysate, EnzChek fluorogenic substrate | actives 0.059% (n = 340,000); in the data active means inhibition above about 34%;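 further: 0% = enzyme with vehicle and 100% = wells lacking enzyme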
FID counter = counter-screen for HCV NS3 helicase inhibitors: DNA intercalator displacement. DNA fluorescent intercalator displacement, fluorescence. AID 1845. inhibition, % at 7.9 µM. actives 0.17% (n = 290,000); in the data active means inhibition above about 37%;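 further: 0% = vehicle and 100% = reference compound; higher means more ethidium bromide displaced from hairpin DNA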
GRK2 inh confirm = confirmation of human GRK2 inhibitors displacing RNA aptamer; shares compounds with GRK2 inh; bead-bound GRK2, FAM-aptamer displacement, flow cytometry; aptamer displacement, % at 10 µM; actives 4% (n = 2,000); AID 504451;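 active means aptamer displacement above 40%, near three times the noise of non-fluorescent compounds, on plates passing quality checks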;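 further: negative values mostly reflect intrinsic compound fluorescence rather than true enhancement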
Aptamer quench = counter-screen for GRK2 aptamer inhibitors: fluorescent aptamer quenchers; shares compounds with GRK2 inh; Fluorescent RNA aptamer beads, quenching, flow cytometry; stronger effect = higher value; fluorescence change (kMESF span), kMESF (no concentration beside the values); 110 tested, under 10 active;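 active means compounds whose bead fluorescence drops by more than 37 kMESF across the dose range, marking them as dye quenchers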
Aptamer quench SP = counter-screen for GRK2 aptamer inhibitors: fluorescent aptamer quenchers | shares compounds with GRK2 inh | Carboxyfluorescein RNA aptamer on beads, flow cytometry quenching; stronger effect = lower value | fluorescence response (% of DMSO), % at 10 µM | 2,000 tested, under 10 active;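 active means compounds that quench the bead-bound fluorescent RNA probe, cutting fluorescence to under half of the solvent control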;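 further: counterscreen run without GRK2 so only probe quenching by compound is measured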
GRK2 CP2 = confirmation of human GRK2 inhibitors binding RNA aptamer site | shares compounds with GRK2 inh | bead-bound GRK2, FAM-aptamer displacement, flow cytometry | inhibition of aptamer binding, % at 10 µM | 360 tested, under 10 active | AID 504782;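 active means inhibition of aptamer binding above 40%, about triple the noise seen with nonglowing compounds, on plates passing quality control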;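 further: negative values mostly come from compounds that fluoresce themselves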
FAM quench SP = quenches fluorescent RNA aptamer, GRK2 hit artifact; 360 tested, under 10 active; AID 588494; carboxyfluorescein RNA aptamer beads, flow cytometry quenching; stronger effect = lower value; fluorescence response vs DMSO, % at 10 µM; shares compounds with GRK2 inh;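 active means response vs DMSO under 50%, meaning signal dropped by over half, treated as fluorescence quencher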;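 further: labelled aptamer on streptavidin beads without GRK2 as a quench counter-screen; 100% = bead fluorescence of DMSO wells and lower means quenching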
Starred values were filed as active, the others as inactive; · = not tested or not shown. Shown are actives, neighbours in structure and some others; about 2.2% of the full set was active somewhere.

SMILES	HCV core dimer	GPR7 antag	NS3 helicase inh	GRK2 inh	DAGLB inhibitor	FID counter	GRK2 inh confirm	Aptamer quench SP	others
COc1ccc(C(=O)Nc2cccc(-c3ccc(N4CCOCC4)nn3)c2)cc1	5	·	·	1	2	·	4	102
O=C(COc1ccccc1)Nc1ccc(S(=O)(=O)N2CCCCCC2)cc1	4	-1	8	3	-5	-8	·	·
COc1cccc(CC2(CO)CCCN(Cc3[nH]c4ccc(C)cc4c3C)C2)c1 (centres undefined)	-5	1	-74	40	1	11	-10	92
COc1ccc(C(=O)CC(C#N)c2ccc3c(c2)OCO3)cc1OC (centres undefined)	·	·	·	·	-3	·	·	·
CC1CCC2(CC1)NC(=O)N(CC(=O)NCc1ccc(F)cc1)C2=O (centres undefined)	·	·	·	1	-3	·	·	·
O=C(O)c1ccc(-n2c(-c3cc(-c4ccco4)[nH]n3)n[nH]c2=S)cc1	-7	-10	9	80*	-1	0	4	99
O=C(Nc1ccc(N2CCOCC2)cc1)C1CC(=O)N(c2ccccc2)C1 (centres undefined)	5	-3	0	1	-2	-7	·	·
Cc1ccc(OCCC(=O)NNC(=O)c2ccc(Br)cc2)cc1	·	·	·	0	-7	·	·	·
COc1ccc(CN([C@H](C)CO)S(=O)(=O)N(Cc2ccccc2)[C@H](CO)C(C)C)cc1	·	·	·	46*	-3	·	-3	96
CN(C)CCCN(C(=O)c1ccc(S(=O)(=O)N2CCCCC2)cc1)c1nc2cc3c(cc2s1)OCO3	-20	18	-43	15	2	38*	-14	101
COc1ccc(CCNCC(C)c2ccccc2)cc1 (centres undefined)	-4	-1	-9	4	0	2	0	106
O=C(COC(=O)c1ccc2c(c1)OCCO2)NCCc1ccc(F)cc1	·	·	·	3	-2	·	·	·
CCCN(C(=O)c1cccc(-n2cccc2)c1)c1c(N)n(Cc2ccccc2)c(=O)[nH]c1=O	42	·	·	36	3	·	14	102	Aptamer quench=37*
CCOCCCNC(=O)CN1N=C(c2ccc(C)cc2)CCC1=O	-4	4	1	3	0	-17	·	·
CCOc1ccc(CCNc2nc3ccccc3n3cnnc23)cc1OCC	5	-9	-6	0	0	-15	·	·
CCOC(=O)Cn1c(COc2ccccc2OC)[n+](C)c2ccccc21	0	·	·	0	·	·	·	·
CN(CC(=O)Nc1ccc(N2CCOCC2)cc1)C(=O)CCc1cc(C(C)(C)C)c(O)c(C(C)(C)C)c1	2	·	·	0	-1	·	·	·
CN(C)C(=O)CN(c1ccc2c(c1)OCO2)S(C)(=O)=O	-6	-4	9	47*	-1	-2	4	103
Nc1ccc(Nc2ccc([N+](=O)[O-])cc2[N+](=O)[O-])cc1	-8	-2	-7	84*	20	11	2	92
COCCN(C(=O)Nc1ccccc1OC)c1nc2ccccc2s1	4	-11	-6	2	-11	-17	·	·
CCCCCC(=O)N1C[C@@H](n2cc(-c3ccc(F)cc3)nn2)[C@H](O)C[C@@H]1c1ccc(Cl)cc1	·	·	·	·	-6	·	·	·
CCOC(=O)Cn1cc(Cl)c(=O)c(Cl)c1	-5	-3	-4	85*	0	-1	-3	102
N=C1C(c2nc3ccccc3s2)=C(O)CN1NC(=O)c1c[nH]c2ccccc12	3	-13	-9	0	2	1	·	·
CC1(c2ccc(F)cc2)OC(=O)c2c1ccc1ccccc21 (centres undefined)	·	·	·	·	-11	·	·	·
C/C(=N\NC(=O)CNC(=O)c1ccc(F)cc1)c1ccco1	7	-7	2	0	-1	-4	·	·
SMILES	HCV core dimer	GPR7 antag	NS3 helicase inh	GRK2 inh	DAGLB inhibitor	FID counter	GRK2 inh confirm	Aptamer quench SP	others
Cn1c(N2CCN(C(=O)Nc3ccc(C(F)(F)F)cc3)CC2)nc2ccccc21	8	-18	0	3	-5	-10	-1	97
CCOc1c2c(nc3ccc(Cl)cc13)CCC2	4	-7	-1	2	-2	-2	·	·	GRK2 CP2=18;FAM quench SP=104
COc1ccccc1N(C)S(=O)(=O)c1ccc(C(=O)Nc2cc(F)ccc2C)cc1	·	·	·	0	-3	·	·	·
Cc1ccc(C)c(S(=O)(=O)NCc2ccc(C(=O)N3CCCCC3C)cc2)c1 (centres undefined)	-2	1	-1	52*	-2	-39	2	93
Nc1c(C(=O)Nc2ccccc2F)sc2nc(-c3cccnc3)ccc12	0	3	11	0	-2	-11	·	·
CC(=O)NC1CC2CCCC(C1)N2C(=O)Nc1ccc(Cl)cc1 (centres undefined)	·	·	·	·	-1	·	·	·
CC1CCC(C(C)C)C(OC(=O)COC(=O)c2ccc(N)cc2)C1 (centres undefined)	3	-16	-1	3	-6	-22	·	·
CC(=O)N1CCCc2cc(S(=O)(=O)CCC(=O)N3CCN(c4cccc(C)c4)C(C)C3)ccc21 (centres undefined)	-28	-3	-1	40	2	-41	28	100	Aptamer quench=-2.2
CCc1cc2c(NC(Cc3ccccc3)C(=O)O)nc(C)nc2s1 (centres undefined)	0	-2	9	0	0	-34	·	·
Cc1cccc(NC(=O)CSc2c3c(nc4ccccc24)CCC3)n1	-4	3	-8	0	-2	-19	·	·	GRK2 CP2=18;FAM quench SP=98
CCN(Cc1ccccc1)C(=O)C(=O)c1cn(CC(=O)N2CCCC2)c2ccccc12	4	-12	-10	3	-1	-37	·	·
